Measured values of several laboratories.
Compare with care: the assays were run in different laboratories.
Cell line: MDA-MB-231
Read-out: cell growth or viability

Structure (SMILES)	method	tested at	time	quantity	result
CCOc1cccc(CN2CCc3cc(O)c(OC)cc3C2)c1	WST-1		96 h	GI50	> 100 µM
Cc1ccc2nc(-c3ccc(Cl)cc3)n(Cc3ccccc3Cl)c2c1	MTT			IC50	74.2 µM
CCOc1cccc(CN2CCc3cc(OS(N)(=O)=O)c(OC)cc3C2)c1	WST-1		96 h	GI50	0.65 µM
C[C@]12CC[C@@H]3c4ccc(O)cc4CC[C@H]3[C@@H]1CC[C@@H]2O	ATP luminescence		72 h	EC90	40.1 µM
COc1cc2c(cc1O)CCN(Cc1cccc(OC)c1OC)C2	WST-1		96 h	GI50	> 100 µM
COc1cccc(-c2nc3ccc(C)cc3[nH]2)c1	MTT		48 h	IC50	15.6 µM
COc1cc2c(cc1OS(N)(=O)=O)CCN(Cc1cccc(NC(C)=O)c1)C2	WST-1		96 h	GI50	> 100 µM
Clc1ccc(-c2nc3ccccc3n2Cc2ccccc2)cc1Cl	MTT			IC50	52.5 µM
CC(=O)O[C@H]1C(=O)[C@@]2(C)[C@H]([C@H](OC(=O)c3ccccc3)[C@]3(O)C[C@H](OC(=O)[C@H](O)[C@@H](NC(=O)c4ccccc4)c4ccccc4)C(C)=C1C3(C)C)[C@]1(OC(C)=O)CO[C@@H]1C[C@@H]2O	WST-1		96 h	GI50	0.002 µM
O=C1CCCCC1=C1Sc2nc3ccc(S(=O)(=O)N4CCCC4)cc3nc2S1	MTT	100 µM	24 h	viability	8.2%
CCOc1c(OC)cc(CN2CCc3cc(O)c(OC)cc3C2)cc1OC	WST-1		96 h	GI50	0.3 µM
C[C@]1(c2nc3c(C(N)=O)cccc3[nH]2)CCCN1	ATP luminescence		7 days	EC50	> 10 µM
COc1cccc2c1C(=O)c1c(O)c3c(c(O)c1C2=O)C[C@@](O)(C(=O)CO)C[C@@H]3O[C@H]1C[C@H](N)[C@H](O)[C@H](C)O1	MTT		48 h	IC90	> 20 µM
COc1cccc2c1C(=O)c1c(O)c3c(c(O)c1C2=O)C[C@@](O)(C(=O)CO)C[C@@H]3O[C@H]1C[C@H](N)[C@H](O)[C@H](C)O1	MTT	3.125 µM	24 h	viability	52.6%
COc1ccc(-c2cn(-c3cc(=O)oc4ccc(Br)cc34)nn2)cc1	imaging		72 h	CC50	10.7 µM
N#CC(C(=O)Nc1cccc(C(F)(F)F)c1)=C1Sc2nc3ccc(S(=O)(=O)N4CCCC4)cc3nc2S1	MTT	3.125 µM	24 h	viability	77.1%
COc1ccc(-c2nc3ccc(C)cc3[nH]2)cc1OC	MTT		48 h	IC50	52.6 µM
COc1cc2c(cc1OS(N)(=O)=O)CCN(Cc1cccc(OC)c1OC)C2	WST-1		96 h	GI50	0.888 µM
CCOC(=O)C(C(C)=O)=C1Sc2nc3ccc(S(=O)(=O)N4CCCC4)cc3nc2S1	MTT	100 µM	24 h	viability	3.7%
COc1cc2c(cc1O)CCN(Cc1cc(Cl)c(OC)c(OC)c1)C2	WST-1		96 h	GI50	0.4 µM
Cc1ccc2nc(-c3c4ccccc4cc4ccccc34)[nH]c2c1	MTT		48 h	IC50	36.8 µM
COc1cc2c(cc1O)CCN(Cc1cccc([N+](=O)[O-])c1)C2	WST-1		96 h	GI50	> 100 µM
Cc1ccc2nc(-c3ccncc3)[nH]c2c1	MTT		48 h	IC50	74.6 µM
COc1cc2c(cc1OS(N)(=O)=O)CCN(Cc1cccc(OC(F)(F)F)c1)C2	WST-1		96 h	GI50	2.29 µM
c1ccc2c(-c3nc4ccccc4[nH]3)c3ccccc3cc2c1	MTT		48 h	IC50	8.4 µM
COc1cc2c(cc1OS(N)(=O)=O)CCN(Cc1cccc(C#N)c1)C2	WST-1		96 h	GI50	4.7 µM
COc1ccc(-c2nc3ccc(C)cc3[nH]2)cc1O	MTT		48 h	IC50	55.1 µM
CCOc1cc(CN2CCc3cc(OS(N)(=O)=O)c(OC)cc3C2)cc(OCC)c1OCC	WST-1		96 h	GI50	4.4 µM
